Data reported in ChEMBL document CHEMBL4308827 (J Med Chem, 2018).
The source made the active and inactive calls. The rule behind the calls is not given here.

What was measured:
[1] = molecular target: T1, Metabotropic glutamate receptor 2 (Homo sapiens, UniProt Q14416); assay: Displacement of [3H]JNJ-46281222 from human mGlu2 receptor expressed in CHOK1 cell membranes after 1 hr by microbeta scintillation counting method
Target sequence in this assay (Q14416 whole entry): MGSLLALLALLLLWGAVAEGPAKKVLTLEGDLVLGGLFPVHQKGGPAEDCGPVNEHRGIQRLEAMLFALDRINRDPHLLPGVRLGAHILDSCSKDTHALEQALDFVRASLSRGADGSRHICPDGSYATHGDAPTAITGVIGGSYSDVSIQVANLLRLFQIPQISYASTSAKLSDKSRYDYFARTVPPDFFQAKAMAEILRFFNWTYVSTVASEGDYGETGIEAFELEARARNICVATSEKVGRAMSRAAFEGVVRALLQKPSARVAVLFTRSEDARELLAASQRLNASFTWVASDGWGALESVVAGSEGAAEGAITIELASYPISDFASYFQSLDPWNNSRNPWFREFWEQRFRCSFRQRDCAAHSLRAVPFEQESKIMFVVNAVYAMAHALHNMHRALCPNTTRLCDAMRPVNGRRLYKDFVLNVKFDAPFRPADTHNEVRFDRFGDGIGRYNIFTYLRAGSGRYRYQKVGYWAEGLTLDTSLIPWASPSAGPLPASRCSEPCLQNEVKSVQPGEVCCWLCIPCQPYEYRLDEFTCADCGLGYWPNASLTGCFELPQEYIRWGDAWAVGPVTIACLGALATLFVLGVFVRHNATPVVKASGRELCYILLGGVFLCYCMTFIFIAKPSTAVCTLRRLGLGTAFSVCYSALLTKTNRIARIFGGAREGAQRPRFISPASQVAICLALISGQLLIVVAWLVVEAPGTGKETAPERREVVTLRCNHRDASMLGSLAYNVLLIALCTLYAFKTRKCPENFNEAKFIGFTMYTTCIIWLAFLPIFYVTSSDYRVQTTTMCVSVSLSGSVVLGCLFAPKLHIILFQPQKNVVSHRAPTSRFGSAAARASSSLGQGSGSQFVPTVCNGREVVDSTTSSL

[2] = molecular target: T1, Metabotropic glutamate receptor 2; assay: Displacement of [3H]JNJ-46281222 from human mGlu2 receptor expressed in CHOK1 cell membranes at IC50 after 1 hr in presence of glutamate by microbeta scintillation counting method
Target sequence in this assay (Q14416 19-872 limits assumed): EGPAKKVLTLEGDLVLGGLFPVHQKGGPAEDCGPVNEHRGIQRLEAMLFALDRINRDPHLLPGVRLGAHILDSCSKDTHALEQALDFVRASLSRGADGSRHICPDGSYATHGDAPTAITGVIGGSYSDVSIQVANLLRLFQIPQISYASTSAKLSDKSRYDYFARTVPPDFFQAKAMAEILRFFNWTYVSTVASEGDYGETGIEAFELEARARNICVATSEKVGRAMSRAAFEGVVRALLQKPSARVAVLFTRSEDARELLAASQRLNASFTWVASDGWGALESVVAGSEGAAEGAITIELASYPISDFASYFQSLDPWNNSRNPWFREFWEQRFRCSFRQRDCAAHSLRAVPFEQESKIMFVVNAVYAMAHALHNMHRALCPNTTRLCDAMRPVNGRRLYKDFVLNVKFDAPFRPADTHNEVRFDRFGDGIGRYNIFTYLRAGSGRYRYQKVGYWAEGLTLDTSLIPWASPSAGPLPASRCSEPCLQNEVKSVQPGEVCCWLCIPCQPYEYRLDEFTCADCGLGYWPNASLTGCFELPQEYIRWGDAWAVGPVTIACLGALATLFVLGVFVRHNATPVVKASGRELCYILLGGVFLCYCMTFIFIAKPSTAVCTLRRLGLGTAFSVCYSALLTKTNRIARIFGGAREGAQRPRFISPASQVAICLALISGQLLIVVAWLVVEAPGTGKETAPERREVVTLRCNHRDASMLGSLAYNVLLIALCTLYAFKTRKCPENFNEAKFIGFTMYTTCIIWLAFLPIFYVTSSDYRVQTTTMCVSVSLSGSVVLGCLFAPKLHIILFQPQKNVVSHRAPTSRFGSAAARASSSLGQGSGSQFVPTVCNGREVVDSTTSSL

[3] = molecular target: T1, Metabotropic glutamate receptor 2; assay: Positive allosteric modulation of human mGlu2 receptor expressed in CHOK1 cell membranes assessed as increase in glutamate-induced [35S]GTPgammaS binding preincubated for 3 hrs followed by [35S]GTPgammaS addition and measured after 1 hr by scintillation spectrometry method; type: functional
Target sequence in this assay (Q14416 whole entry): as the sequence (Q14416 whole entry) above

[4] = molecular target: T1, Metabotropic glutamate receptor 2; assay: (§1) Irreversible positive allosteric modulation of human mGlu2 receptor expressed in CHOK1 cell membranes assessed as increase in glutamate-induced [35S]GTPgammaS binding at 10 times IC50 preincubated for 30 mins followed by compound washout and subsequent [35S]GTPgammaS addition and measured after 30 mins by scintillation spectrometry method; type: functional
Target sequence in this assay (Q14416 19-872 limits assumed): as the sequence (Q14416 19-872 limits assumed) above

Homo sapiens [5] = species on record: Homo sapiens; assay: Displacement of [3H]JNJ-46281222 from human mGlu2 C7957.33x34A mutant receptor transiently expressed in CHOK1 cell membranes at 10 times IC50 after 1 hr by liquid scintillation counting method
[6] = molecular target: T1, Metabotropic glutamate receptor 2; assay: Displacement of [3H]JNJ-46281222 from human mGlu2 receptor expressed in CHOK1 cell membranes assessed as association rate constant after 1 hr in presence of glutamate by microbeta scintillation counting method
Target sequence in this assay (Q14416 19-872 limits assumed): as above

[7] = Displacement of [3H]JNJ-46281222 from human mGlu2 T7917.29x30A mutant receptor transiently expressed in CHOK1 cell membranes after 1 hr by liquid scintillation counting method
[8] = molecular target: T1, Metabotropic glutamate receptor 2; assay: as §1, with “Positive” for “Irreversible positive”, “IC50 test compound added before washing steps” for “IC50”, “by” for “by compound washout and subsequent”; type: functional
Target sequence in this assay (Q14416 19-872 limits assumed): as above

[9] = molecular target: T1, Metabotropic glutamate receptor 2; assay: Displacement of [3H]JNJ-46281222 from human mGlu2 receptor transiently expressed in CHOK1 cell membranes after 1 hr by liquid scintillation counting method
Target sequence in this assay (Q14416 whole entry): as the sequence (Q14416 whole entry) above

Homo sapiens [10] = species on record: Homo sapiens; assay: Displacement of [3H]JNJ-46281222 from human mGlu2 R6353.32x32A mutant receptor transiently expressed in CHOK1 cell membranes at 10 times IC50 after 1 hr by liquid scintillation counting method
[11] = system: Metabotropic glutamate receptor 2 (Homo sapiens), Q14416 [Y787A]; assay: Displacement of [3H]JNJ-46281222 from human mGlu2 Y787A mutant receptor transiently expressed in CHOK1 cell membranes at 10 times IC50 after 1 hr by liquid scintillation counting method
[12] = molecular target: T1, Metabotropic glutamate receptor 2; assay: Displacement of [3H]JNJ-46281222 from human mGlu2 receptor expressed in CHOK1 cell membranes preincubated for 3 hrs followed by [3H]JNJ-46281222 addition and measured after 1 hr by microbeta scintillation counting method
Target sequence in this assay (Q14416 whole entry): as above

[13] = molecular target: T1, Metabotropic glutamate receptor 2; assay: Ratio of EC50 for positive allosteric modulation of human mGlu2 receptor expressed in CHOK1 cell membranes assessed as increase in glutamate-induced [35S]GTPgammaS binding co-incubated with [35S]GTPgammaS to EC50 for positive allosteric modulation of human mGlu2 receptor expressed in CHOK1 cell …; type: functional
Target sequence in this assay (Q14416 19-872 limits assumed): as the sequence (Q14416 19-872 limits assumed) above

[14] = molecular target: T1, Metabotropic glutamate receptor 2; assay: Ratio of Ki for human mGlu2 receptor expressed in CHOK1 cell membranes without preincubation to Ki for human mGlu2 receptor expressed in CHOK1 cell membranes preincubated for 3 hrs; type: cell-based
In short: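 CHO-K1 membranes stably expressing hmGlu2 (butyrate-induced, 15 µg) were pre-coupled to WGA SPA beads. […] Nonspecific binding was defined with 10 µM JNJ-40068782. Mean of ≥3 experiments in duplicate.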
Target sequence in this assay (Q14416 19-872 limits assumed): as above

Homo sapiens [15] = species on record: Homo sapiens; assay: Displacement of [3H]JNJ-46281222 from human mGlu2 T7917.29x30A mutant receptor transiently expressed in CHOK1 cell membranes preincubated for 3 hrs followed by [3H]JNJ-46281222 addition and measured after 1 hr by liquid scintillation counting method
[16] = molecular target: T1, Metabotropic glutamate receptor 2; assay: Positive allosteric modulation of human mGlu2 receptor expressed in CHOK1 cell membranes assessed as increase in glutamate-induced [35S]GTPgammaS binding measured after 1 hr by scintillation spectrometry method; type: functional
Target sequence in this assay (Q14416 whole entry): as the sequence (Q14416 whole entry) above

[17] = molecular target: T1, Metabotropic glutamate receptor 2; assay: Irreversible displacement of [3H]JNJ-46281222 from human mGlu2 receptor expressed in CHOK1 cell membranes at 10 times IC50 preincubated for 1 hr in presence of glutamate followed by compound washout and [3H]JNJ-46281222 addition measured after 1 hr by microbeta scintillation counting method
[18] = system: Metabotropic glutamate receptor 2 (Homo sapiens), Q14416 [R720A]; assay: Displacement of [3H]JNJ-46281222 from human mGlu2 R720A mutant receptor transiently expressed in CHOK1 cell membranes at 10 times IC50 after 1 hr by liquid scintillation counting method
[19] = molecular target: T1, Metabotropic glutamate receptor 2; assay: Positive allosteric modulation of human mGlu2 receptor expressed in CHOK1 cell membranes assessed as increase in glutamate-induced [35S]GTPgammaS binding preincubated for 30 mins followed by [35S]GTPgammaS addition and measured after 90 mins by scintillation spectrometry method; type: functional
Target sequence in this assay (Q14416 whole entry): as above

[20] = molecular target: T1, Metabotropic glutamate receptor 2; assay: Displacement of [3H]JNJ-46281222 from human mGlu2 receptor expressed in CHOK1 cell membranes assessed as dissociation rate constant after 1 hr in presence of glutamate by microbeta scintillation counting method
[21] = molecular target: Metabotropic glutamate receptor 8 (Homo sapiens) (UniProt O00222); assay: Antagonist activity at human mGlu8 receptor expressed in HEK293 cells by calcium assay; type: functional, cell-based
[22] = molecular target: Metabotropic glutamate receptor 3 (Homo sapiens) (UniProt Q14832); assay: Agonist activity at human mGlu3 receptor expressed in HEK293 cells by calcium assay; type: functional, cell-based
[23] = molecular target: T1, Metabotropic glutamate receptor 2; assay: Displacement of [3H]JNJ-46281222 from human mGlu2 receptor expressed in CHOK1 cell membranes assessed as residence time after 1 hr in presence of glutamate by microbeta scintillation counting method
[24] = molecular target: Metabotropic glutamate receptor 3 (Homo sapiens) (UniProt Q14832); assay: Antagonist activity at human mGlu3 receptor expressed in HEK293 cells by calcium assay; type: functional, cell-based
[25] = molecular target: Metabotropic glutamate receptor 1 (Homo sapiens) (UniProt Q13255); assay: Antagonist activity at human mGlu1 receptor expressed in HEK293 cells by calcium assay; type: functional, cell-based
[26] = molecular target: Metabotropic glutamate receptor 5 (Homo sapiens) (UniProt P41594); assay: Agonist activity at human mGlu5 receptor expressed in HEK293 cells by calcium assay; type: functional, cell-based
[27] = molecular target: Metabotropic glutamate receptor 5 (Homo sapiens) (UniProt P41594); assay: Positive allosteric modulation of human mGlu5 receptor expressed in HEK293 cells by calcium assay; type: functional, cell-based
[28] = molecular target: Metabotropic glutamate receptor 3 (Homo sapiens) (UniProt Q14832); assay: Positive allosteric modulation of human mGlu3 receptor expressed in HEK293 cells by calcium assay; type: functional, cell-based
[29] = molecular target: Metabotropic glutamate receptor 5 (Homo sapiens) (UniProt P41594); assay: Antagonist activity at human mGlu5 receptor expressed in HEK293 cells by calcium assay; type: functional, cell-based
[30] = molecular target: Metabotropic glutamate receptor 1 (Homo sapiens) (UniProt Q13255); assay: Agonist activity at human mGlu1 receptor expressed in HEK293 cells by calcium assay; type: functional, cell-based
[31] = molecular target: Metabotropic glutamate receptor 1 (Homo sapiens) (UniProt Q13255); assay: Positive allosteric modulation of human mGlu1 receptor expressed in HEK293 cells by calcium assay; type: functional, cell-based
[32] = molecular target: Metabotropic glutamate receptor 8 (Homo sapiens) (UniProt O00222); assay: Agonist activity at human mGlu8 receptor expressed in HEK293 cells by calcium assay; type: functional, cell-based

Chain of Metabotropic glutamate receptor 5 (Homo sapiens) (P41594 21-1212 limits assumed): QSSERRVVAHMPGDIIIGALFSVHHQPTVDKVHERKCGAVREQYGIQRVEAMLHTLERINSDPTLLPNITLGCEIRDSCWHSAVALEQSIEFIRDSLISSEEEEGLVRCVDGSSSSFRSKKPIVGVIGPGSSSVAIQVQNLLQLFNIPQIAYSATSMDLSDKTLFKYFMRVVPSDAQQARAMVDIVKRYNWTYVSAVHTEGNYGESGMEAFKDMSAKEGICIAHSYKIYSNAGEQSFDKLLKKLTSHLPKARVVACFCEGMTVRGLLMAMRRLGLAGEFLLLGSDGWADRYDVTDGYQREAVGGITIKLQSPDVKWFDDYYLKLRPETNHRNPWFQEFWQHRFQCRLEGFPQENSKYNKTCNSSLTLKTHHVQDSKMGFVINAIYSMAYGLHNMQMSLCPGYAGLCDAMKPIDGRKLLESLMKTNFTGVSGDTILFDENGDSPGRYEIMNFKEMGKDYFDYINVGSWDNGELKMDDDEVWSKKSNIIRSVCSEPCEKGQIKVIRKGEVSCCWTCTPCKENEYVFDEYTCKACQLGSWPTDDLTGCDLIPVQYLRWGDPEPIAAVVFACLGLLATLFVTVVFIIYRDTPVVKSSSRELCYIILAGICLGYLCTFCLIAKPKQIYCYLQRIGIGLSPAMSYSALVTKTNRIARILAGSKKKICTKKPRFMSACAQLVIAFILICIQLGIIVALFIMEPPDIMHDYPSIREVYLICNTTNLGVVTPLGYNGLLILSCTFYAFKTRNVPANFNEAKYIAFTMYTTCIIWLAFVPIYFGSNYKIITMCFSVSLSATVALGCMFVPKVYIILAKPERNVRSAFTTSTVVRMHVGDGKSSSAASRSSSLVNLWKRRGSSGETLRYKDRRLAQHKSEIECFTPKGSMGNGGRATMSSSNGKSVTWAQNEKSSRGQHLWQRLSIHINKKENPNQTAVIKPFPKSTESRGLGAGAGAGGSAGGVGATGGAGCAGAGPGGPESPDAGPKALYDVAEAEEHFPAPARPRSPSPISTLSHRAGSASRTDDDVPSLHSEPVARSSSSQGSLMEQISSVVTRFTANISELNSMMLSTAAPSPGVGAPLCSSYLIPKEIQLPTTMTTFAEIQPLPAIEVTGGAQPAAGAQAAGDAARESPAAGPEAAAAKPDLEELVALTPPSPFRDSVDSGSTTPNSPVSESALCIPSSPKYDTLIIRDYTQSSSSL
Chain of Metabotropic glutamate receptor 1 (Homo sapiens) (Q13255 19-1194 limits assumed): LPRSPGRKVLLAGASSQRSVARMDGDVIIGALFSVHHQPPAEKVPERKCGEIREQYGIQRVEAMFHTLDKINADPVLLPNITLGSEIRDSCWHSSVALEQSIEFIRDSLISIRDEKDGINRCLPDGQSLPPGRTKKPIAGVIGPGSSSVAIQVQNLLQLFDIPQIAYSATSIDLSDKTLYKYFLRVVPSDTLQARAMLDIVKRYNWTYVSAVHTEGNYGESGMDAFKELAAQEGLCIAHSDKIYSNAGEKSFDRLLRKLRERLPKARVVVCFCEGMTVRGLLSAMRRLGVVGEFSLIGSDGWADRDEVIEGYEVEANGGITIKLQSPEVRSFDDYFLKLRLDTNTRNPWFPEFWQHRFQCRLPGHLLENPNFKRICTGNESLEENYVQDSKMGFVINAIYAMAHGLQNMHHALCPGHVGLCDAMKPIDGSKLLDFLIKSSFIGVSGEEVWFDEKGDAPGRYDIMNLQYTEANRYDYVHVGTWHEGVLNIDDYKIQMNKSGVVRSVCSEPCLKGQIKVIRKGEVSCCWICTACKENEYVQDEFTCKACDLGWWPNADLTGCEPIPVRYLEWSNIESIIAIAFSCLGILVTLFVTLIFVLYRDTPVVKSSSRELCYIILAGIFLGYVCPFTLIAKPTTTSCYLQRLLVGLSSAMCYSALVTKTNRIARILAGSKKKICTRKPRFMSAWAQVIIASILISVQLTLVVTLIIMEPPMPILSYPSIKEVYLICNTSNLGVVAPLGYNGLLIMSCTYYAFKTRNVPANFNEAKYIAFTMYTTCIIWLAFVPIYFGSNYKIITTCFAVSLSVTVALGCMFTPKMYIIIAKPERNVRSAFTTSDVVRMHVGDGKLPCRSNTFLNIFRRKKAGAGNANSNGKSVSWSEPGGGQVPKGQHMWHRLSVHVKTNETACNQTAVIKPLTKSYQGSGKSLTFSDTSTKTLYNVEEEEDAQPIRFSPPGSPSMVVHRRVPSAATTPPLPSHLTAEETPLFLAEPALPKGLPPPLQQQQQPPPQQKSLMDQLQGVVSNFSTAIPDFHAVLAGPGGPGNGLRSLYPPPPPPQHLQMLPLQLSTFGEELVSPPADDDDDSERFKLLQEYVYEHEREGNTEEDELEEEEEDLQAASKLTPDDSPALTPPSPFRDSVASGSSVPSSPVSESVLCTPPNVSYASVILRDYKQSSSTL
Chain of Metabotropic glutamate receptor 2 (Homo sapiens), Q14416 [R720A] (Q14416 whole entry R720A): as the sequence (Q14416 whole entry) above, with R720A counted along it
Chain of Metabotropic glutamate receptor 2 (Homo sapiens), Q14416 [Y787A] (Q14416 whole entry Y787A): as the sequence (Q14416 whole entry) above, with Y787A counted along it

| Structure (SMILES) | Ki [1] [nM] | inhibition (Homo sapiens [5]) | K [6] | inhibition (Homo sapiens [10]) | Ki [12] [nM] | inhibition [17] | EC50 [19] [nM] | K [20] [s⁻¹] | TIME [23] [h] | other results |
| --- | --- | --- | --- | --- | --- | --- | --- | --- | --- | --- |
| O=C(Nc1ccc(-c2ccn3c(CC4CC4)nnc3c2C(F)(F)F)cc1)c1ccc(S(=O)(=O)F)cc1 | 61.7 | Active | 3.2 ×10³ /M/s | Active | 6.17 | Active | 158 | – | – | inhibition [2]: inactive; EC50 [3]: 178 nM; Activity [4]: Active; pKi [7]: 6.45; Activity [8]: Active; Ki [9]: 174 nM; inhibition [11]: Active; Ratio EC50 [13]: 7; Ratio Ki [14]: 10; inhibition (Homo sapiens [15]): inactive; EC50 [16]: 1260 nM; inhibition [18]: Active |
| O=C(Nc1cccc(-c2ccn3c(CC4CC4)nnc3c2C(F)(F)F)c1)c1ccc(S(=O)(=O)F)cc1 | 112 | – | 2.1 ×10⁴ /M/s | – | 166 | inactive | 158 | 0.00091 | 0.3 | inhibition [21]: inactive; Activity [22]: inactive; inhibition [24]: inactive; inhibition [25]: inactive; Activity [26]: inactive; Activity [27]: inactive; Activity [28]: inactive; inhibition [29]: inactive; Activity [30]: inactive; Activity [31]: inactive; Activity [32]: inactive |
| FC(F)(F)c1c(CN2CCC(c3ccccc3)CC2)ccn2c(CC3CC3)nnc12 | – | inactive | – | inactive | – | – | – | – | – | – |
| O=C(NCc1ccc(-c2ccn3c(CC4CC4)nnc3c2C(F)(F)F)cc1)c1ccc(S(=O)(=O)F)cc1 | 5.75 | – | 2.2 ×10⁵ /M/s | – | 4.17 | inactive | 15.1 | 0.00057 | 0.483 | – |
